Results gathered from unrelated publications.
Each line is one published result; the experiments were not run side by side.
Target: Atypical kinase COQ8A, mitochondrial (COQ8A, Homo sapiens, UniProt Q8NI60)

O=C(NCCCN1CCOCC1)c1ccc(Nc2ncc(Cl)c(-c3ccc(Cl)s3)n2)cc1  remaining binding (binding; competition with immobilised ligand; 1 µM): 100%
FC(F)(F)c1ccc2c(c1)nc(-c1cccnc1)n2C1CC1  remaining binding (cell-free assay; competition with immobilised ligand; 1 µM): 100%
COc1cnc(Nc2cccc(S(N)(=O)=O)c2)nc1N1CCN(c2ccccc2)C(=O)C1  remaining binding (binding; competition with immobilised ligand; 1 µM): 100%
c1cnn2ncc(-c3ccnc(N4CCC45COC5)n3)c2c1  remaining binding (binding; 1 µM): 100%
O=C(Nc1c[nH]nc1C(=O)NC1CCNCC1)c1cc(F)cc(F)c1  remaining binding (binding; competition with immobilised ligand; 1 µM): 100%
C[C@@H]1CN(c2cc(-c3nn(C)c4ccc(OC5(C)CC5)cc34)ncn2)C[C@H](C)O1  remaining binding (cell-free assay; competition with immobilised ligand; 1 µM): 100%
N[C@H]1CCN(c2nccc(-c3cnn4ncccc34)n2)C1  remaining binding (binding; 1 µM): 79%
Cn1nc(C(F)(F)F)cc1-c1cnc(N2CCc3cc(S(=O)(=O)Nc4c(F)cc(Cl)cc4F)cc(N4CCCC4=O)c32)nc1  remaining binding (cell-free assay; competition with immobilised ligand; 1 µM): 100%
O=C(NCCCN1CCOCC1)c1ccc(Nc2nccc(-c3cc4ccccc4s3)n2)cc1  remaining binding (binding; competition with immobilised ligand; 1 µM): 90%
C[C@@H]1CN(c2ccc3ncc(-c4ccc5[nH]nc(C6CC6)c5c4)n3n2)C[C@H](C)O1  remaining binding (binding; competition with immobilised ligand; 0.5 µM): 100%
CN(C)c1nccc(-c2cnn3ncccc23)n1  remaining binding (binding; 1 µM): 88%
Cc1cc(NC(=O)c2cccc(S(F)(F)(F)(F)F)c2)cc(-n2ccn3nc(-c4cccnc4)cc23)c1  remaining binding (cell-free assay; competition with immobilised ligand; 1 µM): 82.8%
CCN1CCN(Cc2ccc(C(=O)Nc3ccc(C)c(Oc4ccc5c(c4)CC(=O)N5)c3)cc2C(F)(F)F)CC1  remaining binding (binding; competition with immobilised ligand; 1 µM): 92%
Nc1ncc2c(n1)-c1c([nH]c3ccc(C#CC4CC4)cc13)CCCC2  remaining binding (binding; competition with immobilised ligand; 1 µM): 96%
O=C(N[C@H]1CCCCC/C=C\C2C[C@@]2(C(=O)O)NC(=O)[C@@H]2C[C@@H](Oc3ccncc3)CN2C1=O)OC1CCCC1 (some centres unmarked)  remaining binding (binding; competition with immobilised ligand; 1 µM): 90%
C[C@@H](c1ccc(-n2cnc3c(N)ncnc32)cc1)N1CCc2nn(C)c(Cc3ccccc3)c2C1=O  remaining binding (binding; competition with immobilised ligand; 0.1 µM): 84%
COc1ccnn2ncc(-c3ccnc(N(C)C)n3)c12  remaining binding (binding; 1 µM): 100%
O=C(c1ccc(Nc2ncc(Cl)c(-c3cc4ccccc4s3)n2)cc1)N1CCC(N2CCCC2)CC1  remaining binding (binding; competition with immobilised ligand; 1 µM): 78%
O=C(NCc1ncc(C(F)(F)F)cc1Cl)c1ccc2c(c1)C1(CCS(=O)(=O)CC1)[C@@H](C1CC1)N2S(=O)(=O)c1ccc(F)cc1  remaining binding (cell-free assay; competition with immobilised ligand; 1 µM): 90%
CN(C)c1ncc(F)c(-c2cnn3ncccc23)n1  remaining binding (binding; 1 µM): 96%
CC(=O)C1=C(C)N(c2cccc(C(F)(F)F)c2)C(=O)N[C@@H]1c1ccc(C#N)nc1  remaining binding (cell-free assay; competition with immobilised ligand; 1 µM): 100%
C[C@@H]1CCN(c2nccc(-c3cnn4ncccc34)n2)C1  remaining binding (binding; 1 µM): 100%
c1cncc(-c2cccc(Nc3nccc(NC4CCCCC4)n3)c2)c1  remaining binding (binding; competition with immobilised ligand; 10 µM): 81%
